{
  "source": "ChEMBL document CHEMBL1143911",
  "about": "“Studies on quinones. Part 42: Synthesis of furylquinone and hydroquinones with antiproliferative activity against human tumor cell lines” (2008)",
  "format_in_all_cases": "functional",
  "key": {"[1]": {"tested_on": "MCF7", "assay": "Cytotoxicity against human MCF7 cells after 48 hrs", "details": "MCF7, 48 h", "procedure,_shortened": "(§1)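 Adherent cells kept in RPMI-1640 with 5% heat-inactivated FBS, 2 mM glutamine and 50 µg/mL gentamycin at 37 °C, 5% CO2. Plated at 1.5 × 10⁵ cells/mL, attached overnight, then given five concentrations (maximum 150 µM; DMSO stocks diluted in medium) for 48 h. Fixed in situ, SRB-stained, absorbance at 492 nm. GI50 (50% inhibition of net growth) taken from dose–response curves.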"}, "[2]": {"tested_on": "NCI-H460", "assay": "Cytotoxicity against human NCI-H460 cells after 48 hrs", "details": "NCI-H460, 48 h", "procedure,_shortened": "as §1, with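 “7.5” for “1.5”, “10⁴” for “10⁵”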"}, "[3]": {"tested_on": "SF-268", "assay": "Cytotoxicity against human SF268 cells after 48 hrs", "details": "SF-268, 48 h", "procedure,_shortened": "as §1"}},
  "data": [
    {"compound": "CN(C)/N=C/c1ccc(C2=CC(=O)C=CC2=O)o1", "values": [
      {"measurement": "GI50", "setting": "[1]", "result": 33.5, "unit": "µM"},
      {"measurement": "GI50", "setting": "[2]", "result": 148, "unit": "µM"},
      {"measurement": "GI50", "setting": "[3]", "result": 100, "unit": "µM"}
    ]},
    {"compound": "CN(C)/N=C/c1ccc(C2=C(Cl)C(=O)c3ccccc3C2=O)o1", "values": [
      {"measurement": "GI50", "setting": "[1]", "result": 8.1, "unit": "µM"},
      {"measurement": "GI50", "setting": "[2]", "result": 10.9, "unit": "µM"},
      {"measurement": "GI50", "setting": "[3]", "result": 9.3, "unit": "µM"}
    ]},
    {"compound": "CN(C)/N=C/c1ccc(-c2c(O)ccc(O)c2C=O)o1", "values": [
      {"measurement": "GI50", "setting": "[1]", "result": 29.4, "unit": "µM"},
      {"measurement": "GI50", "setting": "[2]", "result": 93, "unit": "µM"},
      {"measurement": "GI50", "setting": "[3]", "result": 38.3, "unit": "µM"}
    ]},
    {"compound": "O=Cc1c(O)ccc(O)c1Cl", "values": [
      {"measurement": "GI50", "setting": "[1]", "result": 15.6, "unit": "µM"},
      {"measurement": "GI50", "setting": "[2]", "result": 122, "unit": "µM"},
      {"measurement": "GI50", "setting": "[3]", "result": 18.8, "unit": "µM"}
    ]},
    {"compound": "O=Cc1ccc(-c2c(O)ccc(O)c2C=O)o1", "values": [
      {"measurement": "GI50", "setting": "[1]", "result": 20.3, "unit": "µM"},
      {"measurement": "GI50", "setting": "[2]", "result": 80.2, "unit": "µM"},
      {"measurement": "GI50", "setting": "[3]", "result": 35.8, "unit": "µM"}
    ]},
    {"compound": "CN(C)/N=C/c1ccc(C2=CC(=O)c3ccccc3C2=O)o1", "values": [
      {"measurement": "GI50", "setting": "[1]", "result": 7.7, "unit": "µM"},
      {"measurement": "GI50", "setting": "[2]", "result": 6.8, "unit": "µM"},
      {"measurement": "GI50", "setting": "[3]", "result": 6.5, "unit": "µM"}
    ]},
    {"compound": "CCCCSc1c(O)ccc(O)c1C(C)=O", "values": [
      {"measurement": "GI50", "setting": "[1]", "result": 29.2, "unit": "µM"},
      {"measurement": "GI50", "setting": "[2]", "result": 63.3, "unit": "µM"},
      {"measurement": "GI50", "setting": "[3]", "result": 27.5, "unit": "µM"}
    ]},
    {"compound": "COC1=CC(=O)C(c2ccc(/C=N/N(C)C)o2)=CC1=O", "values": [
      {"measurement": "GI50", "setting": "[1]", "result": 8.2, "unit": "µM"},
      {"measurement": "GI50", "setting": "[2]", "result": 27.2, "unit": "µM"},
      {"measurement": "GI50", "setting": "[3]", "result": 9.1, "unit": "µM"}
    ]},
    {"compound": "COc1cccc2c1C(=O)c1c(O)c3c(c(O)c1C2=O)C[C@@](O)(C(=O)CO)C[C@@H]3O[C@H]1C[C@H](N)[C@H](O)[C@H](C)O1", "note": "[DOXORUBICIN]", "values": [
      {"measurement": "GI50", "setting": "[1]", "result": 0.0428, "unit": "µM"},
      {"measurement": "GI50", "setting": "[2]", "result": 0.094, "unit": "µM"},
      {"measurement": "GI50", "setting": "[3]", "result": 0.093, "unit": "µM"}
    ]}
  ]
}
